Measurements as given in ChEMBL document CHEMBL3864165, “Design, synthesis, and AChE inhibitory activity of new benzothiazole-piperazines” (Bioorg Med Chem Lett, 2016).

Key:
[1] = target: Acetylcholinesterase (Electrophorus electricus) (UniProt O42275); test: Inhibition of electric eel AChE at 10^-6 M preincubated for 15 mins followed by acetylthiocholine iodide substrate addition measured for 5 mins by Ellman's spectrophotometric method relative to control
[2] = target: T1, Acetylcholinesterase (Electrophorus electricus, UniProt O42275); test: Inhibition of electric eel AChE preincubated for 15 mins followed by acetylthiocholine iodide substrate addition measured for 5 mins by Ellman's spectrophotometric method
T1 sequence (O42275 whole entry): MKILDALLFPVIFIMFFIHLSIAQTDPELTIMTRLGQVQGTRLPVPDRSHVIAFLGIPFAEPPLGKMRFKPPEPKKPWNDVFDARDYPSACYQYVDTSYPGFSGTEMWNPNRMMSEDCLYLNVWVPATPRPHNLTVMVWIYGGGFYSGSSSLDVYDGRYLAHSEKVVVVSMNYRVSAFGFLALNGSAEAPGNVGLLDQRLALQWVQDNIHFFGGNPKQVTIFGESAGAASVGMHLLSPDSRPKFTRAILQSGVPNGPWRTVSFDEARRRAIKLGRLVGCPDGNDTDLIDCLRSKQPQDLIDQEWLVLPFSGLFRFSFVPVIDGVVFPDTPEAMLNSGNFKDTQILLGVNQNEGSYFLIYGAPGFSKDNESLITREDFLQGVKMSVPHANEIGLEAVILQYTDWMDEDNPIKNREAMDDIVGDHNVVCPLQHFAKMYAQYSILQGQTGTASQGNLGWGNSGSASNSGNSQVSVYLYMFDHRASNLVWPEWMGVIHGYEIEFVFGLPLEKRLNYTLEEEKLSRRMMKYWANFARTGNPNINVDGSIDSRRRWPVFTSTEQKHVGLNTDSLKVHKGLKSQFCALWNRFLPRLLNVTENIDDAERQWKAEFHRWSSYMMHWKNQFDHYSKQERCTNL

[3] = target: Acetylcholinesterase (Electrophorus electricus) (UniProt O42275); test: Inhibition of electric eel AChE at 10^-7 M preincubated for 15 mins followed by acetylthiocholine iodide substrate addition measured for 5 mins by Ellman's spectrophotometric method relative to control
[4] = target: Acetylcholinesterase (Electrophorus electricus) (UniProt O42275); test: Inhibition of electric eel AChE at 10^-3 M preincubated for 15 mins followed by acetylthiocholine iodide substrate addition measured for 5 mins by Ellman's spectrophotometric method relative to control
[5] = target: Acetylcholinesterase (Electrophorus electricus) (UniProt O42275); test: Inhibition of electric eel AChE at 10^-4 M preincubated for 15 mins followed by acetylthiocholine iodide substrate addition measured for 5 mins by Ellman's spectrophotometric method relative to control
[6] = target: T1, Acetylcholinesterase; test: Mixed-type inhibition of electric eel AChE preincubated for 15 mins followed by acetylthiocholine iodide substrate addition measured for 5 mins by Lineweaver-Burk plot analysis
Summary of the method: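 Substrate-velocity curves recorded with and without inhibitor, with initial velocities measured at acetylthiocholine (ATC) concentrations from 600 µM down to 18.75 µM. Data analysed as 1/V plots. Ki taken as the x-axis intercept of a secondary plot of 1/V versus inhibitor concentration.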

[7] = Cytotoxicity against mouse NIH/3T3 cells after 24 hrs by MTT assay; details: NIH/3T3 cells
[8] = test system: Salmonella typhimurium; test: Genotoxicity in Salmonella typhimurium TA98 assessed as increase in number of revertants at 0.156 mg/ml in presence of aroclor-1254-induced Sprague-Dawley rat liver S9 fraction by Ames-MPF assay relative to control; type: toxicity, organism-based; details: salmonella enterica subsp. enterica serovar typhimurium
Summary of the method: (§1)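 Ames MPF microplate fluctuation format, run with and without S9 metabolic activation. The read-out is the count of positive (revertant) wells. A run is accepted only when positive controls give more than 25 positive wells and negative controls give fewer than eight.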

[9] = test system: Salmonella typhimurium; test: Genotoxicity in Salmonella typhimurium TA98 assessed as increase in number of revertants at 0.3125 mg/ml in presence of aroclor-1254-induced Sprague-Dawley rat liver S9 fraction by Ames-MPF assay relative to control; type: toxicity, organism-based; details: salmonella enterica subsp. enterica serovar typhimurium; summary of the method: as §1
[10] = test system: Salmonella typhimurium; test: Genotoxicity in Salmonella typhimurium TA98 assessed as increase in number of revertants at 0.625 mg/ml in presence of aroclor-1254-induced Sprague-Dawley rat liver S9 fraction by Ames-MPF assay relative to control; type: toxicity, organism-based; details: salmonella enterica subsp. enterica serovar typhimurium; summary of the method: as §1
[11] = test system: Salmonella typhimurium; test: Genotoxicity in Salmonella typhimurium TA98 assessed as increase in number of revertants at 1.25 mg/ml in presence of aroclor-1254-induced Sprague-Dawley rat liver S9 fraction by Ames-MPF assay relative to control; type: toxicity, organism-based; details: salmonella enterica subsp. enterica serovar typhimurium; summary of the method: as §1
[12] = test system: Salmonella typhimurium; test: Genotoxicity in Salmonella typhimurium TA98 assessed as increase in number of revertants at 2.5 mg/ml in presence of aroclor-1254-induced Sprague-Dawley rat liver S9 fraction by Ames-MPF assay relative to control; type: toxicity, organism-based; details: salmonella enterica subsp. enterica serovar typhimurium; summary of the method: as §1
[13] = test system: Salmonella typhimurium; test: Genotoxicity in Salmonella typhimurium TA98 assessed as increase in number of revertants at 5 mg/ml in presence of aroclor-1254-induced Sprague-Dawley rat liver S9 fraction by Ames-MPF assay relative to control; type: toxicity, organism-based; details: salmonella enterica subsp. enterica serovar typhimurium; summary of the method: as §1
[14] = test system: Salmonella typhimurium; test: Genotoxicity in Salmonella typhimurium TA98 assessed as increase in number of revertants at 0.156 mg/ml in absence of aroclor-1254-induced Sprague-Dawley rat liver S9 fraction by Ames-MPF assay relative to control; type: toxicity, organism-based; details: salmonella enterica subsp. enterica serovar typhimurium; summary of the method: as §1
[15] = test system: Salmonella typhimurium; test: Genotoxicity in Salmonella typhimurium TA98 assessed as increase in number of revertants at 0.3125 mg/ml in absence of aroclor-1254-induced Sprague-Dawley rat liver S9 fraction by Ames-MPF assay relative to control; type: toxicity, organism-based; details: salmonella enterica subsp. enterica serovar typhimurium; summary of the method: as §1
[16] = test system: Salmonella typhimurium; test: Genotoxicity in Salmonella typhimurium TA98 assessed as increase in number of revertants at 0.625 mg/ml in absence of aroclor-1254-induced Sprague-Dawley rat liver S9 fraction by Ames-MPF assay relative to control; type: toxicity, organism-based; details: salmonella enterica subsp. enterica serovar typhimurium; summary of the method: as §1
[17] = test system: Salmonella typhimurium; test: Genotoxicity in Salmonella typhimurium TA98 assessed as increase in number of revertants at 1.25 mg/ml in absence of aroclor-1254-induced Sprague-Dawley rat liver S9 fraction by Ames-MPF assay relative to control; type: toxicity, organism-based; details: salmonella enterica subsp. enterica serovar typhimurium; summary of the method: as §1
[18] = test system: Salmonella typhimurium; test: Genotoxicity in Salmonella typhimurium TA98 assessed as increase in number of revertants at 2.5 mg/ml in absence of aroclor-1254-induced Sprague-Dawley rat liver S9 fraction by Ames-MPF assay relative to control; type: toxicity, organism-based; details: salmonella enterica subsp. enterica serovar typhimurium; summary of the method: as §1
[19] = test system: Salmonella typhimurium; test: Genotoxicity in Salmonella typhimurium TA98 assessed as increase in number of revertants at 5 mg/ml in absence of aroclor-1254-induced Sprague-Dawley rat liver S9 fraction by Ames-MPF assay relative to control; type: toxicity, organism-based; details: salmonella enterica subsp. enterica serovar typhimurium; summary of the method: as §1
[20] = test system: Salmonella typhimurium; test: Genotoxicity in Salmonella typhimurium TA100 assessed as increase in number of revertants at 0.156 mg/ml in presence of aroclor-1254-induced Sprague-Dawley rat liver S9 fraction by Ames-MPF assay relative to control; type: toxicity, organism-based; details: salmonella enterica subsp. enterica serovar typhimurium; summary of the method: as §1
[21] = test system: Salmonella typhimurium; test: Genotoxicity in Salmonella typhimurium TA100 assessed as increase in number of revertants at 0.3125 mg/ml in presence of aroclor-1254-induced Sprague-Dawley rat liver S9 fraction by Ames-MPF assay relative to control; type: toxicity, organism-based; details: salmonella enterica subsp. enterica serovar typhimurium; summary of the method: as §1
[22] = test system: Salmonella typhimurium; test: Genotoxicity in Salmonella typhimurium TA100 assessed as increase in number of revertants at 0.625 mg/ml in presence of aroclor-1254-induced Sprague-Dawley rat liver S9 fraction by Ames-MPF assay relative to control; type: toxicity, organism-based; details: salmonella enterica subsp. enterica serovar typhimurium; summary of the method: as §1
[23] = test system: Salmonella typhimurium; test: Genotoxicity in Salmonella typhimurium TA100 assessed as increase in number of revertants at 1.25 mg/ml in presence of aroclor-1254-induced Sprague-Dawley rat liver S9 fraction by Ames-MPF assay relative to control; type: toxicity, organism-based; details: salmonella enterica subsp. enterica serovar typhimurium; summary of the method: as §1
[24] = test system: Salmonella typhimurium; test: Genotoxicity in Salmonella typhimurium TA100 assessed as increase in number of revertants at 2.5 mg/ml in presence of aroclor-1254-induced Sprague-Dawley rat liver S9 fraction by Ames-MPF assay relative to control; type: toxicity, organism-based; details: salmonella enterica subsp. enterica serovar typhimurium; summary of the method: as §1
[25] = test system: Salmonella typhimurium; test: Genotoxicity in Salmonella typhimurium TA100 assessed as increase in number of revertants at 5 mg/ml in presence of aroclor-1254-induced Sprague-Dawley rat liver S9 fraction by Ames-MPF assay relative to control; type: toxicity, organism-based; details: salmonella enterica subsp. enterica serovar typhimurium; summary of the method: as §1
[26] = test system: Salmonella typhimurium; test: Genotoxicity in Salmonella typhimurium TA100 assessed as increase in number of revertants at 0.156 mg/ml in absence of aroclor-1254-induced Sprague-Dawley rat liver S9 fraction by Ames-MPF assay relative to control; type: toxicity, organism-based; details: salmonella enterica subsp. enterica serovar typhimurium; summary of the method: as §1
[27] = test system: Salmonella typhimurium; test: Genotoxicity in Salmonella typhimurium TA100 assessed as increase in number of revertants at 0.3125 mg/ml in absence of aroclor-1254-induced Sprague-Dawley rat liver S9 fraction by Ames-MPF assay relative to control; type: toxicity, organism-based; details: salmonella enterica subsp. enterica serovar typhimurium; summary of the method: as §1
[28] = test system: Salmonella typhimurium; test: Genotoxicity in Salmonella typhimurium TA100 assessed as increase in number of revertants at 0.625 mg/ml in absence of aroclor-1254-induced Sprague-Dawley rat liver S9 fraction by Ames-MPF assay relative to control; type: toxicity, organism-based; details: salmonella enterica subsp. enterica serovar typhimurium; summary of the method: as §1
[29] = test system: Salmonella typhimurium; test: Genotoxicity in Salmonella typhimurium TA100 assessed as increase in number of revertants at 1.25 mg/ml in absence of aroclor-1254-induced Sprague-Dawley rat liver S9 fraction by Ames-MPF assay relative to control; type: toxicity, organism-based; details: salmonella enterica subsp. enterica serovar typhimurium; summary of the method: as §1
[30] = test system: Salmonella typhimurium; test: Genotoxicity in Salmonella typhimurium TA100 assessed as increase in number of revertants at 2.5 mg/ml in absence of aroclor-1254-induced Sprague-Dawley rat liver S9 fraction by Ames-MPF assay relative to control; type: toxicity, organism-based; details: salmonella enterica subsp. enterica serovar typhimurium; summary of the method: as §1
[31] = test system: Salmonella typhimurium; test: Genotoxicity in Salmonella typhimurium TA100 assessed as increase in number of revertants at 5 mg/ml in absence of aroclor-1254-induced Sprague-Dawley rat liver S9 fraction by Ames-MPF assay relative to control; type: toxicity, organism-based; details: salmonella enterica subsp. enterica serovar typhimurium; summary of the method: as §1

Acetylcholinesterase (Electrophorus electricus), sequence (O42275 24-633 limits assumed): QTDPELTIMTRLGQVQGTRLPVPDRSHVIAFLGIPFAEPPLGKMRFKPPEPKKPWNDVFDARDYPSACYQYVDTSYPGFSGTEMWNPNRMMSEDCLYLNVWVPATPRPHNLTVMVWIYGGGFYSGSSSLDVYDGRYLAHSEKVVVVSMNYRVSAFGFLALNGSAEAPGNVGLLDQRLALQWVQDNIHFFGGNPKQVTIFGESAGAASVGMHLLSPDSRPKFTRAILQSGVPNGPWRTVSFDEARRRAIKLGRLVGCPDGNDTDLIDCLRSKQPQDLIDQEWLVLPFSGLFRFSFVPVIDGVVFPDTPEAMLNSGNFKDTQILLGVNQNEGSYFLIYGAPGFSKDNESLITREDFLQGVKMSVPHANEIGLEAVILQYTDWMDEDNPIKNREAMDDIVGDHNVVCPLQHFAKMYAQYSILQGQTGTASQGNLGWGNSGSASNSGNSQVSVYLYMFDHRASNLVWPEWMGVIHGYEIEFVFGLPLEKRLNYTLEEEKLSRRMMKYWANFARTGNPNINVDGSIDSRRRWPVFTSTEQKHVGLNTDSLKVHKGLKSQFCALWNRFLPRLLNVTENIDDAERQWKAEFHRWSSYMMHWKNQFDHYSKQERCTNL

COc1ccc2nc(NC(=O)CN3CCN(Cc4ccc(F)cc4)CC3)sc2c1
inhibition [1]: > 50%
IC50 [2]: 244 nM

COc1ccc2nc(NC(=O)CN3CCN(Cc4ccc(C)cc4)CC3)sc2c1
inhibition [1]: > 50%
IC50 [2]: 326 nM

COc1ccc(CN2CCN(CC(=O)Nc3nc4ccc(OC)cc4s3)CC2)cc1
inhibition [1]: > 50%
IC50 [2]: 396 nM

COc1ccc(CN2CCN(CC(=O)Nc3nc4cc(OC)c(OC)cc4s3)CC2)cc1
inhibition [1]: > 50%
IC50 [2]: 252 nM

COc1cc2nc(NC(=O)CN3CCN(CCCN(C)C)CC3)sc2cc1OC
inhibition [1]: > 50%
inhibition [3]: > 50%
inhibition [4]: > 95%
inhibition [5]: 90%
IC50 [2]: 57.6 nM
Ki [6]: 250 nM
IC50 at 24 h [7]: 100000 nM
fold change (FC) [8]: 0.28
fold change (FC) [9]: 1.4
fold change (FC) [10]: 0.56
fold change (FC) [11]: 0.84
fold change (FC) [12]: 1.02
fold change (FC) [13]: 1.49
fold change (FC) [14]: 0.94
fold change (FC) [15]: 0.47
fold change (FC) [16]: 1.04
fold change (FC) [17]: 0.52
fold change (FC) [18]: 1.15
fold change (FC) [19]: 0.89
fold change (FC) [20]: 0.98
fold change (FC) [21]: 0.6
fold change (FC) [22]: 0.53
fold change (FC) [23]: 1.36
fold change (FC) [24]: 1.36
fold change (FC) [25]: 1.43
fold change (FC) [26]: 0.79
fold change (FC) [27]: 0.9
fold change (FC) [28]: 0.69
fold change (FC) [29]: 1.32
fold change (FC) [30]: 0.32
fold change (FC) [31]: 0.05

COc1ccc2nc(NC(=O)CN3CCN(CCN(C)C)CC3)sc2c1
inhibition [1]: > 50%
inhibition [3]: > 50%
IC50 [2]: 94.6 nM

COc1ccc2nc(NC(=O)CN3CCN(Cc4ccc(C(F)(F)F)cc4)CC3)sc2c1
inhibition [1]: > 50%
IC50 [2]: 274 nM
